Experimental data taken from ChEMBL document CHEMBL1687835, “Using bioluminescence to monitor treatment response in real time in mice with Mycobacterium ulcerans infection” (2011).
Active and inactive are the calls of the source.

How the values were obtained:
Mycobacterium ulcerans [1] = assay: Antimicrobial activity against Mycobacterium ulcerans Mu1059 expressing luxAB from vibrio harveyi infected BALB/c mouse assessed as reduction in foodpad CFU count after 4 weeks; assay type: functional, organism-based
How it was run: (§1)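 Preventive footpad model in female BALB/c mice: treatment started 2 weeks post-infection and was given 5 days/week for 4 weeks (RIF 10 mg/kg gavage; STR 150 mg/kg s.c.). Five mice/group were sacrificed weekly. Footpads were minced in 2 ml PBS, and serial dilutions were plated in duplicate on selective 7H11 at 32°C for 3–4 months. Detection limit was 2 CFU/footpad. Log CFU was compared with day 0 by t test or ANOVA/Dunnett.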

Mycobacterium ulcerans [2] = assay: Antimicrobial activity against wild type Mycobacterium ulcerans ATCC 19423 infected BALB/c mouse assessed as delay to time to foodpad swelling; assay type: functional, organism-based
Mycobacterium ulcerans [3] = assay: Antimicrobial activity against recombinant Mycobacterium ulcerans Mu1059 expressing luxAB from vibrio harveyi infected BALB/c mouse assessed as reduction in foodpad relative light unit after 1 week relative to basal level; assay type: functional, organism-based
How it was run: (§2)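 Same preventive schedule, with five mice/group sacrificed weekly. Each minced footpad homogenate (in 2 ml PBS) was read by taking a 200-µl sample, adding 20 µl of 1% decanal, and measuring light for 4 s immediately on a luminometer, in duplicate. Log-transformed RLU was compared with day 0 by unpaired t test or one-way ANOVA with Dunnett's posttest (alpha 0.05).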

Mycobacterium ulcerans [4] = assay: Antimicrobial activity against recombinant Mycobacterium ulcerans Mu1059 expressing luxAB from vibrio harveyi infected BALB/c mouse assessed as reduction in foodpad relative light unit after 2 weeks relative to basal level; assay type: functional, organism-based; how it was run: as §2
Mycobacterium ulcerans [5] = assay: Antimicrobial activity against recombinant Mycobacterium ulcerans Mu1059 expressing luxAB from vibrio harveyi infected BALB/c mouse assessed as reduction in foodpad CFU count after 1 week relative to basal level; assay type: functional, organism-based; how it was run: as §1
Mycobacterium ulcerans [6] = assay: Antimicrobial activity against recombinant Mycobacterium ulcerans Mu1059 expressing luxAB from vibrio harveyi infected BALB/c mouse assessed as reduction in foodpad CFU count after 2 weeks relative to basal level; assay type: functional, organism-based; how it was run: as §1
Mycobacterium ulcerans [7] = assay: Antimicrobial activity against Mycobacterium ulcerans Mu1059 expressing luxAB from vibrio harveyi infected BALB/c mouse assessed as delay to time to foodpad swelling; assay type: functional
How it was run: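 Female BALB/c mice, 4 weeks old, were infected in the left hind footpad with 0.03 ml of bacterial suspension in PBS. From week 2 (lesion index 0), treatment ran for 4 weeks, 5 days/week, with drugs in water, 0.2 ml: RIF 10 mg/kg by gavage; STR or KAN 150 mg/kg subcutaneously. After treatment, 15 mice/group were scored weekly for 23 weeks; swelling was defined as lesion index 1.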

Mycobacterium ulcerans [8] = assay: Antimicrobial activity against wild type Mycobacterium ulcerans Mu1059 infected BALB/c mouse assessed as reduction in foodpad CFU count after 4 weeks

| Structure (SMILES) | Activity (Mycobacterium ulcerans [1]) | Activity (Mycobacterium ulcerans [2]) | Activity (Mycobacterium ulcerans [3]) | Activity (Mycobacterium ulcerans [4]) | Activity (Mycobacterium ulcerans [5]) | Activity (Mycobacterium ulcerans [6]) | Time (Mycobacterium ulcerans [7]) [weeks] | Activity (Mycobacterium ulcerans [8]) |
| --- | --- | --- | --- | --- | --- | --- | --- | --- |
| CN[C@@H]1[C@H](O[C@H]2[C@H](O[C@H]3[C@H](O)[C@@H](O)[C@H](N=C(N)N)[C@@H](O)[C@@H]3N=C(N)N)O[C@@H](C)[C@]2(O)C=O)O[C@@H](CO)[C@H](O)[C@H]1O | Active | inactive | Active | Active | Active | Active | – | – |
| NC[C@H]1O[C@H](O[C@H]2[C@H](O)[C@@H](O[C@H]3O[C@H](CO)[C@@H](O)[C@H](N)[C@H]3O)[C@H](N)C[C@@H]2N)[C@H](O)[C@@H](O)[C@@H]1O [KANAMYCIN] | inactive | inactive | – | – | – | – | 3 | Active |
